Sampled rows, rich in hits. Any-hit rate of the full collection: about 3.1%.
OX1R antag-1 – human HCRTR1 antagonism | O43613 | CHO/OX1R cells, Fluo-8 calcium fluorescence, orexin A | inhibition, % at 5 µM | 330,000 tested, 0.43% active;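 active = inhibition above its plate's threshold, mean inhibition of all tested compounds on the plate plus 3 SD, cut at about 37% in these data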;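 note: 0% = orexin A challenge wells and 100% = SB-334867-A antagonist wells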
GalR3 antag – human GalR3 antagonism. HEK293 GalR3-CNG cAMP membrane potential fluorescence; galR3 body fused to GalR1 C-terminus. 360,000 tested, 0.44% active. inhibition, % at 3 µM. O60755;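 active = inhibition above the screen-wide average plus 3 SD, cut at about 13% in these data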;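 note: forskolin and galanin both at EC90 stimulate the cells; cAMP rise reported by CNG channel membrane potential dye signal; 0% = forskolin plus galanin with DMSO and 100% = forskolin alone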
Target sequence (O60755 1-299 limits assumed): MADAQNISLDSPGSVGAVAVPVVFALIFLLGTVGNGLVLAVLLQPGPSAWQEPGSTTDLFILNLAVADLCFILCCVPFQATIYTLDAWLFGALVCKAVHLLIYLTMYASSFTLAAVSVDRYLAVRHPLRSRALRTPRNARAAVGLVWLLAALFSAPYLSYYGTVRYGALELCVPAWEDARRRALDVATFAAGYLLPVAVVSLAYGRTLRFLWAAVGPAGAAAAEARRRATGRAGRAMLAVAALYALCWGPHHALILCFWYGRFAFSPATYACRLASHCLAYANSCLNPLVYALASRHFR
CHO parental Ca – signal in parental CHO cells, OX1R antagonist counter-screen. inhibition, % at 5.6 µM. parental CHO-K1, ATP-induced calcium, Fluo-8 fluorescence. 330,000 tested, 0.63% active;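 active = inhibition above that plate's mean sample inhibition plus 3 SD, cut at about 26% in these data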;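 note: 0% = ATP-challenged DMSO wells and 100% = DMSO wells without ATP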
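Measured by: calcium-sensitive Fluo-8 fluorescence / Test system: CHO parental line / Controls: ATP-challenged DMSO wells low, unchallenged DMSO wells high / Measure: % inhibition / Compound: single nominal dose of 5.6 µM per compound / Replicates: single well per compound, no replicates / Reagent: ATP as calcium-mobilizing challenge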
GPR7 antagonist – human neuropeptides B/W receptor 1 antagonism; AID 1861; inhibition, % at 4.4 µM; GPR7-expressing cells, fluorescence antagonist assay; 290,000 tested, 1.1% active; in the data active = inhibition above about 16%, passing the limit was not always enough;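 note: cells stimulated with the agonist NPW; 0% = agonist with vehicle and 100% = vehicle without agonist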
Target sequence (P48145 whole entry, looked up): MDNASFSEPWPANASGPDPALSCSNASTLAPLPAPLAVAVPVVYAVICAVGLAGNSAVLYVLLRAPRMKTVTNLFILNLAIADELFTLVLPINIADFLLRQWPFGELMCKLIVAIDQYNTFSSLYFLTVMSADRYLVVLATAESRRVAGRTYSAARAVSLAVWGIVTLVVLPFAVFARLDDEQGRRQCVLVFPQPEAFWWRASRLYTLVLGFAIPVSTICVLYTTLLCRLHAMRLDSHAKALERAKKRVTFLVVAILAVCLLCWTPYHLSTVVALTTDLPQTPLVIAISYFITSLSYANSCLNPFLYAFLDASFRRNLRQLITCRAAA
OX1R antag-2 – blocks the human orexin 1 receptor. O43613. OX1R-expressing cells, FRET antagonist read-out. inhibition, % at 6.6 µM. 330,000 tested, 1.8% active. AID 485270; in the data active = inhibition mostly above about 38%, no sharp cut-off; inactive = mostly below about 40%;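 note: 0% = agonist challenge alone and 100% = reference antagonist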
OX1R HTRF confirm – confirmation of human orexin 1 receptor antagonists, HTRF format. shares compounds with OX1R antag-2. OX1R-expressing cells, HTRF antagonist assay. inhibition, % at 6.6 µM. 1,800 tested, 49% active; in the data active = inhibition above about 55%;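 note: CHO cells expressing OX1R stimulated with orexin A at about EC80; 0% = agonist challenge alone and 100% = reference antagonist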
CHO-K1 HTRF – counter-screen: parental CHO-K1 HTRF response | shares compounds with OX1R antag-2 | parental CHO-K1 cells, HTRF counterscreen | inhibition, % at 6.6 µM | 1,800 tested, 48% active | AID 493232; in the data active = inhibition above about 17%;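 note: 0% = agonist challenge with vehicle and 100% = vehicle alone without agonist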
The depositor's hits bear a star; · = not tested or not shown.

SMILES	OX1R antag-1	GalR3 antag	CHO parental Ca	GPR7 antagonist	OX1R antag-2	OX1R HTRF confirm	CHO-K1 HTRF
O=C(NCCO)c1ccc2c(c1)S(=O)(=O)c1ccccc1C2=O	3	-4	-1	1	108*	65*	67*
CCc1nc2ccc(C(=O)NCc3ccccc3OC)cn2c1N(CC)CCOC	·	-3	·	·	·	·	·
COc1ccc(C(=O)NCCN2C(=O)S/C(=C\c3cccnc3)C2=O)c(OC)c1OC	-14	-8	-20	0	82*	58*	24*
CCCCNc1ccc2c(c1)OC[C@H](Cc1ccccc1)NS2(=O)=O	·	-6	·	·	·	·	·
O=C(CSc1nc(-c2cccs2)cc(C(F)(F)F)n1)NCc1ccco1	-35	-6	-8	-1	19	·	·
O=[N+]([O-])c1ccc(OC2OCC(O)C(O)C2O)cc1 (stereo not drawn)	·	-4	·	·	·	·	·
O=C(Nc1ccc2c(c1)OCCO2)C1CCCN(S(=O)(=O)c2cccc3nsnc23)C1 (stereo not drawn)	-20	-8	-9	-1	11	·	·
O=C(OCC(=O)N1CCCC1)c1cc([N+](=O)[O-])ccc1Cl	-6	-7	-5	7	118*	55	56*
CCc1nc2ccc(C(=O)NCC3CCCCC3)cn2c1N(C)Cc1nccs1	·	-3	·	·	·	·	·
COc1cc(/C=C/CNC[C@H]2O[C@@H](n3cc(C)c(=O)[nH]c3=O)C[C@@H]2O)ccc1O	·	-3	·	·	·	·	·
CNC(=O)c1ccc(N(Cc2ccccc2C)S(C)(=O)=O)cc1	-2	0	-5	-8	9	·	·
Cc1cccc(NC(=O)Nc2cccc(C#N)c2)n1	-21	-2	-13	-2	91*	54	5
CCN1CCN(C2=C(NS(=O)(=O)c3ccc(NC(C)=O)cc3)C(=O)c3ccccc3C2=O)CC1	-12	1	-18	0	94*	59*	104*
CNc1c(C(=O)O)ccc2c1C(=O)c1ccccc1C2=O	14	-2	-3	-1	111*	62*	86*
COC(=O)C1=C(C)N(C)C(=NCc2ccc(OC)cc2)NC1c1cccc(Cl)c1 (stereo not drawn)	·	-7	·	·	·	·	·
C/C(=N/NC(=O)CN1CCN(Cc2ccccc2)CC1)c1ccc([N+](=O)[O-])cc1	-13	-7	-10	-10	77*	39	29*
Cc1c(=O)n(OCc2ccccc2)c2ccccc2[n+]1[O-]	-27	0	-18	-8	103*	52	25*
COc1cccc(-c2ccc(-c3noc(-c4ccccc4F)n3)c(OC)n2)c1	-21	-6	-9	-2	9	·	·
COc1cccc(/C=N/NC(=O)c2c(-c3ccccc3)noc2C)c1O	4	2	-13	-17	98*	34	10
CCC1(CC)C(C#N)C(=O)NC(=O)C1C#N (stereo not drawn)	·	-6	·	·	·	·	·
CC(=O)n1cc(N(C(=O)CCl)c2ccccc2)c2ccccc21	-9	-6	-6	-7	5	·	·
Cc1ccc(OCCSc2nc3ncnc(N)c3[nH]2)cc1	-21	-7	-10	-3	99*	22	-2
NS(=O)(=O)c1ccc(Nc2ccc3nonc3c2[N+](=O)[O-])cc1	-12	-4	-6	-14	90*	63*	110*
Cn1nnnc1SCC(=O)Nc1ccccc1[N+](=O)[O-]	-3	4	-8	-4	59	·	·
Cc1ccc2nc(-c3ccc(Cl)cc3)c(Cc3ccccn3)n2c1	·	-7	·	·	·	·	·
SMILES	OX1R antag-1	GalR3 antag	CHO parental Ca	GPR7 antagonist	OX1R antag-2	OX1R HTRF confirm	CHO-K1 HTRF
CN(CCO)c1cc(N2CCN(C(=O)c3ccco3)CC2)c2nonc2c1[N+](=O)[O-]	2	-3	3	12	107*	43	48*
CCCN1C(=O)/C(=C/c2c(N3CCNC(=O)C3CC(=O)OC)nc3c(C)cccn3c2=O)SC1=S (stereo not drawn)	·	·	·	-1	·	·	·
CCOC(=O)C1=CCN(S(=O)(=O)c2ccc(C)cc2)C1c1ccc(Cl)c(Cl)c1 (stereo not drawn)	·	-5	·	·	·	·	·
CC(=O)N1CCN(c2ccc([N+](=O)[O-])cc2C#N)CC1	4	-6	4	-3	100*	38	47*
CCC[n+]1c2ccccc2cc2ccccc21	-9	-5	-17	19	84*	48	54*
CC(=O)c1sc(N/N=C\c2c(O)ccc3ccccc23)nc1C	-2	-6	2	·	85*	58*	7
O=C1c2cccc3cccc(c23)C(=O)N1c1ccccn1	-12	-6	-12	4	99*	61*	60*
Cc1c(Cl)cccc1NC(=O)CSc1ncnc2c1cnn2CCc1ccccc1	-11	-1	-8	-5	19	·	·
O=C(Nc1cccc(Cl)c1)c1cc(N=Nc2ccc([N+](=O)[O-])cc2Cl)ccc1O	21	-9	14	4	77*	57*	23*
COC(=O)c1sccc1NC(=O)COc1ccccc1Cl	-101	-5	-35	0	79*	56*	6
O=C1c2ccccc2C(=O)c2c1cccc2N1CCOCC1	-23	-1	-16	-8	81*	43	34*
O=[N+]([O-])C1=CC=C2C(=NC3(CCCCC3)N2O)C1=NCCO	-2	-9	-6	-6	83*	73*	112*
COC(=O)[C@]12CCCCC=C1N(CCc1ccc(OC)c(OC)c1)C(=O)[C@H](CC(=O)NCC1CCCCC1)C2	·	-7	·	·	·	·	·
O=C(O)c1c2c(nc3ccccc13)/C(=C/c1c(F)cccc1F)CCC2	9	-7	1	12	113*	45	18*
Cn1c(SCC(=O)N/N=C/c2ccc([N+](=O)[O-])s2)nnc1-c1ccccc1	-6	-3	-15	-13	87*	37	52*
O=C(c1ccccc1NS(=O)(=O)c1cccc([N+](=O)[O-])c1)N1CCCC1	0	0	-11	-15	78*	20	7
O=C(NCCCN1CCOCC1)c1cc2cc(Br)ccc2oc1=O	-18	3	-20	3	124*	42	41*
CN(C)C(=O)c1ccc(NC(=O)c2cccc(S(=O)(=O)N3CCN(Cc4ccccc4)CC3)c2)cc1	·	-8	·	·	·	·	·
C/C(=C\C(=O)c1ccncc1)Nc1ccccc1O	0	-4	3	8	91*	24	7
